# Calls of active or inactive are those of the source. The rule behind the calls is not given here.
# Columns and labels:
# [1] = target: Folate receptor alpha (Homo sapiens) (UniProt P15328); test: Displacement of [3H]folic acid from human FR-alpha receptor expressed in Chinese hamster RT16 cells measured after 15 mins relative to folic acid; type: cell-based; design: concentration or dose not given beside the values
# [2] = target: Bifunctional purine biosynthesis protein ATIC (Homo sapiens) (UniProt P31939); test: Inhibition of AICARFTase in human KB cells expressing RFC/FR-alpha/PCFT assessed as cell growth inhibition measured after 96 hrs in presence of 320 uM AICA by Cell-Titer Blue fluorescence analysis; type: cell-based
# IGROV-1 [3] = test: Antitumor activity against human IGROV1 cells xenografted into standard diet fed SCID mouse assessed as tumor growth at 150 mg/kg, iv administered […] post 2 days of tumor implantation measured on day 20 relative to control; type: functional
# Summary of the method: (§1)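 Female NCR SCID mice, 11 weeks, ~20 g, on folate-deficient or standard diet from 14 days pre-implant; bilateral s.c. IGROV1 fragments (30–60 mg); 5 mice/group; tail-vein dosing from day 2 (Q3d schedules) in 5% ethanol, 1% Tween-80, 0.5% NaHCO3, water, pH 6.5; caliper mass (a×b²)/2; T/C and T−C delay.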
# [4] = target: T1, Proton-coupled folate transporter (Homo sapiens, UniProt Q96NT5); test: Inhibition of [3H]MTX uptake at human PCFT expressed in Chinese hamster R2/PCFT4 cells at pH 5.5 measured after 5 mins by Dixon plot analysis; type: cell-based
# T1 sequence (Q96NT5 whole entry): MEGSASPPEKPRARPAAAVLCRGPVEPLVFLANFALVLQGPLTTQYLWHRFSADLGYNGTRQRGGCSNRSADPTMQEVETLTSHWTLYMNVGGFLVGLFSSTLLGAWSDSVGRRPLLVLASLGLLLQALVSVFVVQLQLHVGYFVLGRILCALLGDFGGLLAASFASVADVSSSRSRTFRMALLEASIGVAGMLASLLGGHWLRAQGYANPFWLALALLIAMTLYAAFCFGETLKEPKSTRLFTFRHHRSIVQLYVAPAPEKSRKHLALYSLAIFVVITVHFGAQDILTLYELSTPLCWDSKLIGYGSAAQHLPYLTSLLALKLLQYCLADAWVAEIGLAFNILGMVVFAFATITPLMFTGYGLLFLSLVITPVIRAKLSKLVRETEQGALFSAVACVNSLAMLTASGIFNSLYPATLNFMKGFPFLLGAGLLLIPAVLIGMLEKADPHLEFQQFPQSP
# [5] = Toxicity in folate-deficient diet fed SCID mouse xenografted with human IGROV1 cells assessed as body weight loss at 28 mg/kg, iv administered […] post 2 days of tumor implantation measured after 48 hrs of last dosage; type: organism-based; conditions: in vivo
# Summary of the method: (§2)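 Female NCR SCID mice (11 weeks old, ~20 g) are fed a folate-deficient diet from 14 days before implant. IGROV1 fragments (30–60 mg) are trocar-implanted subcutaneously in both flanks, and mice are randomised at 5/group. Tail-vein dosing starts on day 2: 28 mg/kg/inj Q3dx5, or 96 or 150 mg/kg/inj Q3dx4. Vehicle is 5% ethanol, 1% Tween-80, 0.5% NaHCO3 in water at pH 6.5. Caliper tumor mass is (a×b²)/2, T/C is taken when controls reach 700–1200 mg, and weights are recorded daily.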
# IGROV-1 [6] = test: Antitumor activity against human IGROV1 cells xenografted into folate-deficient diet fed SCID mouse assessed as tumor growth at 150 mg/kg, iv administered […] post 2 days of tumor implantation measured on day 20 relative to control; type: functional; summary of the method: as §2
# [7] = Cytotoxicity in PCFT-null Chinese hamster R2 cells assessed as reduction in cell viability measured after 96 hrs by Cell-Titer Blue fluorescence analysis; type: cell-based; conditions: Cricetulus griseus, R2, 96 h
# IGROV-1 [8] = test: Antiproliferative activity against human IGROV1 cells expressing human FR-alpha/PCFT assessed as reduction in cell viability measured after 96 hrs in presence of folic acid by Cell-Titer Blue fluorescence analysis; type: functional, cell-based; conditions: IGROV-1, 96 h
# KB = test: Antiproliferative activity against human KB cells expressing human RFC/FR-alpha/PCFT assessed as reduction in cell viability measured after 96 hrs in presence of folic acid by Cell-Titer Blue fluorescence analysis; type: functional, cell-based
# [9] = target: T2, Proton-coupled folate transporter (Homo sapiens) (UniProt Q96NT5); test: Inhibition of [3H]MTX uptake at human PCFT expressed in Chinese hamster R2/PCFT4 cells at 1 uM and pH 5.5 measured after 5 mins; type: cell-based
# T2 sequence (whole entry): T1 sequence (Q96NT5 whole entry)
# [10] = target: T2, Proton-coupled folate transporter (Homo sapiens); test: Inhibition of [3H]MTX uptake at human PCFT expressed in Chinese hamster R2/PCFT4 cells at 10 uM and pH 5.5 measured after 5 mins; type: cell-based
# [11] = Toxicity in standard diet fed SCID mouse xenografted with human IGROV1 cells assessed as body weight loss at 96 and 150 mg/kg, iv administered qd for 4 times post 2 days of tumor implantation measured during compound treatment; type: organism-based; conditions: in vivo, 48 h
# IGROV-1 [12] = test: Antitumor activity against human IGROV1 cells xenografted into standard diet fed SCID mouse assessed as tumor growth at 28 mg/kg, iv administered […] post 2 days of tumor implantation measured on day 20 relative to control; type: functional; summary of the method: as §1
# IGROV-1 [13] = test: Antiproliferative activity against human IGROV1 cells expressing human FR-alpha/PCFT assessed as reduction in cell viability measured after 96 hrs by Cell-Titer Blue fluorescence analysis; type: functional, cell-based; conditions: IGROV-1, 96 h
# Folate receptor alpha (Homo sapiens), sequence (P15328 25-234 limits assumed): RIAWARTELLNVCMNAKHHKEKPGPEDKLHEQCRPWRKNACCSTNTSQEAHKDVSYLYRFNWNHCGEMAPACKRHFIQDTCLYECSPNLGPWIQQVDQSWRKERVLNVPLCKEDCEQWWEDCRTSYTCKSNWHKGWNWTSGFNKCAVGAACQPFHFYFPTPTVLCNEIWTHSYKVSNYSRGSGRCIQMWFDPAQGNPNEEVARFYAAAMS
# Bifunctional purine biosynthesis protein ATIC (Homo sapiens), sequence (P31939 whole entry, looked up): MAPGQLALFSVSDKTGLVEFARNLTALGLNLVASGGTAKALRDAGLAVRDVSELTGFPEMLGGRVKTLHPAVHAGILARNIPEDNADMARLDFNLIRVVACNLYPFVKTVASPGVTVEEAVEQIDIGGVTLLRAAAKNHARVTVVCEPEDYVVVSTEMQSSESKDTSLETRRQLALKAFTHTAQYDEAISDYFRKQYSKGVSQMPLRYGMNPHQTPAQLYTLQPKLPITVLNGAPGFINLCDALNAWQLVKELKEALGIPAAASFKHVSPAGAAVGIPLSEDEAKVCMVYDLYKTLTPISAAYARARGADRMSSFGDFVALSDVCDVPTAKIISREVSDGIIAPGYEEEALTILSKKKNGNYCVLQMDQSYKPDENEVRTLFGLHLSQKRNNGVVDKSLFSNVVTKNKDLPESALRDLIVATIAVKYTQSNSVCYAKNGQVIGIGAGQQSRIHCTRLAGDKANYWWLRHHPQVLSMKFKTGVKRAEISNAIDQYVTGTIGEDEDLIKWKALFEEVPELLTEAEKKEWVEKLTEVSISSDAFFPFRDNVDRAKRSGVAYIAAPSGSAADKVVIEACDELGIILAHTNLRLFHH
smiles,measurement,setting,value
Nc1nc2[nH]c(CCNc3ccc(C(=O)N[C@@H](CCC(=O)O)C(=O)O)cc3)cc2c(=O)[nH]1,inhibition,[1],60 to 110%
same,inhibition,[2],Active
same,T/C,IGROV-1 [3],94%
same,Ki,[4],0.85 µM
same,Activity,[5],Non-Toxic
same,T/C,IGROV-1 [6],12%
same,IC50,[7],> 1 µM
same,IC50,IGROV-1 [8],0.872 µM
same,IC50,KB,0.666 µM
same,inhibition,[9],30 to 60%
same,inhibition,[10],80 to 90%
same,Activity,[11],Non-Toxic
same,T/C,IGROV-1 [12],68%
same,IC50,IGROV-1 [13],0.0027 µM

# From ChEMBL document CHEMBL4431326, “Tumor Targeting with Novel 6-Substituted Pyrrolo [2,3-d] Pyrimidine Antifolates with Heteroatom Bridge Substitutions via Cellular Uptake by Folate Receptor α and the Proton-Coupled Folate Transporter and Inhibition of de Novo Purine Nucleotide Biosynthesis” (J Med Chem, 2016)
